Source: paper PMC9290826 (Chemmedchem, 2021)
≈ marks a conversion by molar mass, not a printed value. Where “and” joins values, the source holds several entries; their conditions need not be identical. Equal values may be shown once.

Experiments:
Assay in all cases: Antibacterial screening, broth dilution MIC
Assay type in all cases: cell-based
[1] = system: Pseudomonas aeruginosa PA7 (DSM 24068); details: for Mean MIC ± standard error: P. aeruginosa PA7, MHB medium, 20 h at 37 °C, absorbance 600 nm, n=3‐13
How it was run: (§1)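 Broth microdilution in MHB (21 g/L Müller Hinton, pH 7.4). Test compound serially diluted from 64 μg/ml, inoculum 2–8×10^5 CFU/ml, duplicate wells. Incubated 20 h at 37 °C, then absorbance read at 600 nm. MIC derived by curve fitting over three independent experiments. Positive controls: amikacin for P. aeruginosa, ciprofloxacin for the others.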

[2] = system: Staphylococcus aureus MRSA (DSM 11822, ICB 25701); details: for Mean MIC ± standard error: MRSA, TSY medium, 20 h at 37 °C, absorbance 600 nm, n=3‐13
How it was run: (§2)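 Test compound serially diluted from 64 μg/ml, inoculum 2–8×10^5 CFU/ml, duplicate wells. Incubated 20 h at 37 °C, then absorbance read at 600 nm. MIC derived by curve fitting over three independent experiments. Positive controls: linezolid for S. aureus, ciprofloxacin for the others.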

[3] = system: Acinetobacter baumannii (DSM 30007, ATCC 19606); details: A. baumannii, MHB medium, 20 h at 37 °C, absorbance 600 nm, n=3‐13
How it was run: as §1

[4] = system: Klebsiella pneumoniae (DSM 11678, ATCC33495); details: K. pneumoniae, MHB medium, 20 h at 37 °C, absorbance 600 nm, n=3‐13
How it was run: as §1

[5] = system: Enterococcus faecium (DSM 20477, ATCC 19434); details: E. faecium, TSY medium, 20 h at 37 °C, absorbance 600 nm, n=3‐13
How it was run: as §2

[6] = system: Escherichia coli (DSM1116, ATCC 9637); details: E. coli, TSY medium, 20 h at 37 °C, absorbance 600 nm, n=3‐13
How it was run: as §2

SMILES	MIC ([1]; Pseudomonas aeruginosa, DSM24068, 20 h, read-out: Mean MIC ± standard error) [µM]	Mean MIC ± standard error [2] [µM]	Mean MIC ± standard error [3] [µM]	Mean MIC ± standard error [4]	Mean MIC ± standard error [5] [µM]	Mean MIC ± standard error [6] [µM]	Mean MIC ± standard error [1] [µM]	MIC ([2]; Staphylococcus aureus, DSM11822|MRSA, 20 h, read-out: Mean MIC ± standard error) [µM]
NCC[C@H](O)C(=O)N[C@@H]1C[C@H](N)[C@@H](O[C@H]2O[C@H](CN)[C@@H](O)[C@H](O)[C@H]2O)[C@H](O)[C@H]1O[C@H]1O[C@H](CO)[C@@H](O)[C@H](N)[C@H]1O [amikacin, reference compound]	6.9 ± 7.3 (≈ 4.04 µg/mL)	–	–	–	–	–	–	–
CCn1[c](=[Au-2]([Cl])([Cl])[Cl])n(CC)c2ccccc21 [2 c]	–	1.1 ± 0.0	3.5 ± 1.2	16.8 µM and 16.8 ± 0.0 µM	4.2 ± 0.0	39.1 ± 25.6	>30	–
CC(=O)NC[C@H]1CN(c2ccc(N3CCOCC3)c(F)c2)C(=O)O1 [linezolid, reference compound]	–	–	–	–	–	–	–	2.8 ± 1 (≈ 0.945 µg/mL)
CC(=O)OC[C@H]1O[C@@H]([S-])[C@H](OC(C)=O)[C@@H](OC(C)=O)[C@@H]1OC(C)=O.CCP(CC)CC.[Au+] [auranofin, reference compound]	–	<0.2	7.8 ± 7.1	>30 µM	0.6 ± 0.2	>30	>30	–
CCn1[c](=[Au-2][Cl])n(CC)c2ccccc21 [2 b]	–	0.8 ± 0.4	8.4 ± 2.4	65.6 µM and 65.6 ± 32.1 µM	1.2 ± 0.0	39.3 ± 0.0	118.0 ± 43.1	–
